In ChEMBL document CHEMBL1137348, “Determination of the binding mode of thienopyrimidinedione antagonists to the human gonadotropin releasing hormone receptor using structure-activity relationships, site-directed mutagenesis, and homology modeling” (J Med Chem, 2006):

Assays:
[1] = target: Gonadotropin-releasing hormone receptor (Homo sapiens, UniProt P30968, D302N); assay: Displacement of [His5, D-Tyr6]GnRH from GnRHR D302N mutant expressed in COS7 cells; type: cell-based, COS-7
Summary of the method: (§1)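 Human GnRH-R mutants (all in F272(6.40)L background) electroporated into COS-7 cells. Membranes taken 36-48 h later and lysed by nitrogen cavitation. Shaken 2 h at room temperature, then filtered and scintillation counted.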

[2] = target: Gonadotropin-releasing hormone receptor (Homo sapiens, UniProt P30968, F313L); assay: Displacement of [His5, D-Tyr6]GnRH from GnRHR F313L mutant expressed in COS7 cells; type: cell-based, COS-7; summary of the method: as §1
[3] = target: Gonadotropin-releasing hormone receptor (Homo sapiens, UniProt P30968, Q208E); assay: Displacement of [His5, D-Tyr6]GnRH from GnRHR Q208E mutant expressed in COS7 cells; type: cell-based, COS-7; summary of the method: as §1
[4] = target: Gonadotropin-releasing hormone receptor (Homo sapiens, UniProt P30968, F272L); assay: Displacement of [125I]-His5, D-Tyr6]GnRH from GnRHR F272L mutant expressed in COS7 cells; type: cell-based, COS-7; summary of the method: as §1
[5] = target: Gonadotropin-releasing hormone receptor (Homo sapiens, UniProt P30968, D302A); assay: Displacement of [His5, D-Tyr6]GnRH from GnRHR D302A mutant expressed in COS7 cells; type: cell-based, COS-7; summary of the method: as §1
[6] = target: Gonadotropin-releasing hormone receptor (Homo sapiens, UniProt P30968, L300A); assay: Displacement of [His5, D-Tyr6]GnRH from GnRHR L300A mutant expressed in COS7 cells; type: cell-based, COS-7; summary of the method: as §1
[7] = target: Gonadotropin-releasing hormone receptor (Homo sapiens, UniProt P30968, F309Q); assay: Displacement of [His5, D-Tyr6]GnRH from GnRHR F309Q mutant expressed in COS7 cells; type: cell-based, COS-7; summary of the method: as §1
[8] = target: Gonadotropin-releasing hormone receptor (Homo sapiens, UniProt P30968, Y290L); assay: Displacement of [His5, D-Tyr6]GnRH from GnRHR Y290L mutant expressed in COS7 cells; type: cell-based, COS-7; summary of the method: as §1
[9] = target: Gonadotropin-releasing hormone receptor (Homo sapiens, UniProt P30968, Y284L); assay: Displacement of [His5, D-Tyr6]GnRH from GnRHR Y284L mutant expressed in COS7 cells; type: cell-based, COS-7; summary of the method: as §1
[10] = target: Gonadotropin-releasing hormone receptor (Homo sapiens, UniProt P30968, H306A); assay: Displacement of [His5, D-Tyr6]GnRH from GnRHR H306A mutant expressed in COS7 cells; type: cell-based, COS-7; summary of the method: as §1
[11] = target: Gonadotropin-releasing hormone receptor (Homo sapiens, UniProt P30968, F309L); assay: Displacement of [His5, D-Tyr6]GnRH from GnRHR F309L mutant expressed in COS-7 cells; type: cell-based; summary of the method: as §1
[12] = target: Gonadotropin-releasing hormone receptor (Homo sapiens, UniProt P30968, M24I); assay: Displacement of [His5, D-Tyr6]GnRH from GnRHR M24I mutant expressed in COS7 cells; type: cell-based, COS-7; summary of the method: as §1
[13] = target: Gonadotropin-releasing hormone receptor (Homo sapiens, UniProt P30968, H306E); assay: Displacement of [His5, D-Tyr6]GnRH from GnRHR H306E mutant expressed in COS7 cells; type: cell-based, COS-7; summary of the method: as §1
[14] = target: Gonadotropin-releasing hormone receptor (Homo sapiens, UniProt P30968, N27A); assay: Displacement of [His5, D-Tyr6]GnRH from GnRHR N27A mutant expressed in COS7 cells; type: cell-based, COS-7; summary of the method: as §1
Sequence of Gonadotropin-releasing hormone receptor (Homo sapiens, UniProt P30968, N27A) (P30968 whole entry N27A): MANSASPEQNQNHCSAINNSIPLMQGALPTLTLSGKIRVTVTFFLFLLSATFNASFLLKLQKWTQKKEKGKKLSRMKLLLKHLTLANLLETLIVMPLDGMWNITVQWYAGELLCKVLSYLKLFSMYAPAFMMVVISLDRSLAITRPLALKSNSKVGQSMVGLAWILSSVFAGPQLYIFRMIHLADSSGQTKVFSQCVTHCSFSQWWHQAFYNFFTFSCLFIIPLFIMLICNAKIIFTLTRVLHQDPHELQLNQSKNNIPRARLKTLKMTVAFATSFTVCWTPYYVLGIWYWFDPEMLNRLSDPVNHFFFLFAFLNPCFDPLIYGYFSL

Sequence of Gonadotropin-releasing hormone receptor (Homo sapiens, UniProt P30968, F309L) (P30968 whole entry F309L): as the sequence (P30968 whole entry N27A) above, with A27N, F309L counted along it
Sequence of Gonadotropin-releasing hormone receptor (Homo sapiens, UniProt P30968, Y284L) (P30968 whole entry Y284L): as the sequence (P30968 whole entry N27A) above, with A27N, Y284L counted along it
Sequence of Gonadotropin-releasing hormone receptor (Homo sapiens, UniProt P30968, H306A) (P30968 whole entry H306A): as the sequence (P30968 whole entry N27A) above, with A27N, H306A counted along it
Sequence of Gonadotropin-releasing hormone receptor (Homo sapiens, UniProt P30968, D302A) (P30968 whole entry D302A): as the sequence (P30968 whole entry N27A) above, with A27N, D302A counted along it
Sequence of Gonadotropin-releasing hormone receptor (Homo sapiens, UniProt P30968, Y290L) (P30968 whole entry Y290L): as the sequence (P30968 whole entry N27A) above, with A27N, Y290L counted along it
Sequence of Gonadotropin-releasing hormone receptor (Homo sapiens, UniProt P30968, L300A) (P30968 whole entry L300A): as the sequence (P30968 whole entry N27A) above, with A27N, L300A counted along it
Sequence of Gonadotropin-releasing hormone receptor (Homo sapiens, UniProt P30968, F272L) (P30968 whole entry F272L): as the sequence (P30968 whole entry N27A) above, with A27N, F272L counted along it
Sequence of Gonadotropin-releasing hormone receptor (Homo sapiens, UniProt P30968, F313L) (P30968 whole entry F313L): as the sequence (P30968 whole entry N27A) above, with A27N, F313L counted along it
Sequence of Gonadotropin-releasing hormone receptor (Homo sapiens, UniProt P30968, F309Q) (P30968 whole entry F309Q): as the sequence (P30968 whole entry N27A) above, with A27N, F309Q counted along it
Sequence of Gonadotropin-releasing hormone receptor (Homo sapiens, UniProt P30968, D302N) (P30968 whole entry D302N): as the sequence (P30968 whole entry N27A) above, with A27N, D302N counted along it
Sequence of Gonadotropin-releasing hormone receptor (Homo sapiens, UniProt P30968, H306E) (P30968 whole entry H306E): as the sequence (P30968 whole entry N27A) above, with A27N, H306E counted along it
Sequence of Gonadotropin-releasing hormone receptor (Homo sapiens, UniProt P30968, M24I) (P30968 whole entry M24I): as the sequence (P30968 whole entry N27A) above, with M24I, A27N counted along it
Sequence of Gonadotropin-releasing hormone receptor (Homo sapiens, UniProt P30968, Q208E) (P30968 whole entry Q208E): as the sequence (P30968 whole entry N27A) above, with A27N, Q208E counted along it

IC50 [1] [nM] | IC50 [2] [µM] | IC50 [3] [nM] | IC50 [4] [nM] | IC50 [5] [nM] | IC50 [6] [nM] | IC50 [7] [µM] | IC50 [8] [nM] | IC50 [9] [µM] | IC50 [10] [nM] | IC50 [11] [nM] | IC50 [12] [µM] | IC50 [13] [nM] | IC50 [14] [nM] | SMILES
1400 | > 10 | > 10000 | 600 | 1900 | > 10000 | > 10 | 1100 | > 10 | 3000 | > 10000 | > 10 | > 10000 | 1600 | CN(Cc1ccccc1)Cc1c(-c2ccc([N+](=O)[O-])cc2)sc2c1c(=O)n(-c1ccccc1)c(=O)n2Cc1c(F)cccc1F
160 | 2 | 230 | 29 | 210 | 240 | 2.4 | 52 | 4.4 | 1700 | 1100 | 2.3 | 1600 | 31 | CC(=O)Nc1ccc(-c2sc3c(c2CN(C)Cc2ccccc2)c(=O)n(-c2ccccc2)c(=O)n3Cc2c(F)cccc2F)cc1
13 | 0.4 | 31 | 6 | 15 | 22 | 0.22 | 20 | 1.5 | 400 | 100 | 0.38 | 800 | 26 | CN(Cc1ccccc1)Cc1c(-c2ccc(NC(=O)c3ccccc3)cc2)sc2c1c(=O)n(-c1ccccc1)c(=O)n2Cc1c(F)cccc1F
2100 | > 10 | 1400 | 240 | 3300 | 1020 | 5.2 | 350 | 5 | 4400 | 1800 | > 10 | 800 | 480 | CN(Cc1ccccc1)Cc1c(-c2ccc(NC3=NCCN3)cc2)sc2c1c(=O)n(-c1ccccc1)c(=O)n2Cc1c(F)cccc1F

Continued, molecule first:

SMILES | IC50 [1] [nM] | IC50 [2] [µM] | IC50 [3] [nM] | IC50 [4] [nM] | IC50 [5] [nM] | IC50 [6] [nM] | IC50 [7] [µM] | IC50 [8] [nM] | IC50 [9] [µM] | IC50 [10] [nM] | IC50 [11] [nM] | IC50 [12] [µM] | IC50 [13] [nM] | IC50 [14] [nM]
CN(CCc1ccccn1)Cc1c(-c2ccc([N+](=O)[O-])cc2)sc2c1c(=O)n(-c1ccccc1)c(=O)n2Cc1c(F)cccc1F | 40 | 4.5 | 450 | 52 | 58 | 110 | 3.6 | 900 | 2 | 240 | 2650 | > 10 | 400 | 200
CN(Cc1ccccc1)Cc1c(-c2ccc(NC(=O)NCc3ccccc3)cc2)sc2c1c(=O)n(-c1ccccc1)c(=O)n2Cc1c(F)cccc1F | 500 | 1.4 | 70 | 20 | 1100 | 190 | 1.2 | 70 | 6 | 600 | 900 | 0.39 | 4000 | 30
CN(Cc1ccccc1)Cc1c(-c2ccc(N)cc2)sc2c1c(=O)n(-c1ccccc1)c(=O)n2Cc1c(F)cccc1F | 530 | > 10 | 1500 | 210 | 390 | 1600 | > 10 | 390 | > 10 | 710 | 950 | 4 | 500 | 370
CN(CCc1ccccc1)Cc1c(-c2ccc([N+](=O)[O-])cc2)sc2c1c(=O)n(-c1ccccc1)c(=O)n2Cc1c(F)cccc1F | 1900 | > 10 | 5000 | 1100 | 1600 | > 10000 | > 10 | 1900 | > 10 | 3300 | > 10000 | > 10 | 7100 | 1300
